Measured values: ChEMBL document CHEMBL1128385, “Three-dimensional quantitative structure-activity relationships of somatostatin analogues. 1. Comparative molecular field analysis of growth hormone release-inhibiting potencies” (J Med Chem, 1995)

Species: Rattus norvegicus
Test: In vitro GH release inhibiting potency on anterior pitutaries from adult male rats, relative to somatostatin
Type: functional
Summary of the method: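 Rat anterior pituitary cells (adult males, 200-250 g), trypsin/DNase dispersed, plated 2 × 10^5 cells/well, cultured 96 h at 37 °C in serum-supplemented DMEM. After washing, cells were pulsed 3 h at 37 °C with 1 nM GRF(1-29)NH2 ± graded analogue doses in medium 199/1% BSA, quadruplicate wells. Medium GH was measured by double-antibody RIA. Potency relative to somatostatin (=1.0) came from four-point assay (mean of ≥3 experiments) or IC50 comparison.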

| SMILES | GHI |
| --- | --- |
| CC(C)C1NC(=O)[C@H](CCCCN)NC(=O)C(Cc2c[nH]c3ccccc23)NC(=O)[C@H](Cc2ccc(O)cc2)NC(=O)C(C)N(C)C(=O)[C@H](Cc2ccccc2)NC1=O (single isomer, unassigned) | 0.02 |
| CC(C)C1NC(=O)[C@H](CCCCN)NC(=O)[C@@H](Cc2c[nH]c3ccccc23)NC(=O)C(Cc2ccc(O)cc2)NC(=O)CCSSCC(C(=O)N[C@@H](Cc2ccccc2)C(N)=O)NC1=O (single isomer, unassigned) | 23 |
| CC(C)[C@@H]1NC(=O)C(CCCCN)NC(=O)[C@@H](Cc2c[nH]c3ccccc23)NC(=O)C(Cc2ccccc2)NC(=O)[C@@H]2CCCN2C(=O)C(Cc2ccccc2)NC1=O (single isomer, unassigned) | 0.29 |
| CC1C(=O)N[C@@H](Cc2ccccc2)C(=O)NC(Cc2c[nH]c3ccccc23)C(=O)N[C@@H](CCCCN)C(=O)NC([C@@H](C)O)C(=O)N[C@@H](Cc2ccccc2)C(=O)N1C (single isomer, unassigned) | 0.29 |
| CC1NC(=O)[C@@H]2CCCN2C(=O)C(Cc2ccccc2)NC(=O)[C@H]([C@@H](C)O)NC(=O)C(CCCCN)NC(=O)[C@@H](Cc2c[nH]c3ccccc23)NC1=O (single isomer, unassigned) | 5 |
| CC[C@@H]1NC(=O)C(CCCCN)NC(=O)[C@@H](Cc2c[nH]c3ccccc23)NC(=O)C(Cc2ccccc2)NC(=O)[C@@H]2CCCN2C(=O)C(Cc2ccccc2)NC1=O (single isomer, unassigned) | 1.25 |
| CC[C@@H]1NC(=O)[C@H](CCCCN)NC(=O)C(Cc2c[nH]c3ccccc23)NC(=O)[C@H](Cc2ccc(O)cc2)NC(=O)[C@@H]2Cc3ccccc3CN2C(=O)[C@H](Cc2ccccc2)NC1=O (single isomer, unassigned) | 0.26 |
| C[C@@H](O)[C@@H]1NC(=O)C(CCCCN)NC(=O)[C@@H](Cc2c[nH]c3ccccc23)NC(=O)C(Cc2ccc(O)cc2)NC(=O)[C@@H]2CCCN2C(=O)C(Cc2ccccc2)NC1=O (single isomer, unassigned) | 0.07 |
| C[C@@H](O)[C@@H]1NC(=O)C(CCCCN)NC(=O)[C@@H](Cc2c[nH]c3ccccc23)NC(=O)C(Cc2ccccc2)NC(=O)[C@@H]2CCCN2C(=O)C(Cc2ccccc2)NC1=O (single isomer, unassigned) | 0.59 |
| C[C@@H](O)[C@@H]1NC(=O)C(CCCCN)NC(=O)[C@@H](Cc2c[nH]c3ccccc23)NC(=O)C(Cc2ccccc2)NC(=O)[C@@H]2CCCN2C(=O)[C@@H]2CCCN2C1=O (single isomer, unassigned) | 125 |
| C[C@@H](O)[C@@H]1NC(=O)C(CCCCN)NC(=O)[C@@H](Cc2c[nH]c3ccccc23)NC(=O)C(Cc2ccccc2)NC(=O)[C@H](Cc2ccccc2)NC(=O)C(Cc2ccccc2)NC1=O (single isomer, unassigned) | 3.71 |
| C[C@@H]1NC(=O)[C@H]([C@@H](C)O)NC(=O)C(CCCCN)NC(=O)[C@@H](Cc2c[nH]c3ccccc23)NC(=O)C(Cc2ccccc2)NC(=O)[C@H]2CCCN2C1=O (single isomer, unassigned) | 166 |
| C[C@H]1C(=O)NC(Cc2ccccc2)C(=O)NCCCCCCC(=O)N[C@@H](Cc2ccccc2)C(=O)NC(Cc2ccccc2)C(=O)N[C@H](Cc2c[nH]c3ccccc23)C(=O)NC(CCCCN)C(=O)N1C (single isomer, unassigned) | 50 |
| NCCCCC1NC(=O)[C@@H](Cc2c[nH]c3ccccc23)NC(=O)C(Cc2ccccc2)NC(=O)[C@@H]2CCCN2C(=O)C(Cc2ccccc2)NC(=O)[C@H](CO)NC1=O (single isomer, unassigned) | 0.71 |
| NCCCCC1NC(=O)[C@@H](Cc2c[nH]c3ccccc23)NC(=O)C(Cc2ccccc2)NC(=O)[C@H](Cc2ccccc2)NC(=O)CCCCCCNC(=O)C(Cc2ccccc2)NC(=O)C2(CCCC2)NC1=O (single isomer, unassigned) | 6.7 |
| CC1NC(=O)[C@H]([C@@H](C)O)NC(=O)C(CCCCN)NC(=O)[C@@H](Cc2c[nH]c3ccccc23)NC(=O)C(Cc2ccccc2)NC(=O)[C@@H]2CCCN2C1=O (single isomer, unassigned; 58) | 16.7 |
| CC1NC(=O)[C@H]([C@@H](C)O)NC(=O)C(CCCCN)NC(=O)[C@@H](Cc2c[nH]c3ccccc23)NC(=O)C(Cc2ccccc2)NC(=O)[C@@H]2CCCN2C1=O (single isomer, unassigned; 61) | 500 |
| CC(C)C[C@@H]1NC(=O)[C@H](Cc2ccccc2)NC(=O)CCCCCCNC(=O)[C@H](Cc2ccccc2)NC(=O)[C@H]([C@@H](C)O)NC(=O)[C@H](CCCCN)NC(=O)[C@@H](Cc2c[nH]c3ccccc23)NC1=O (stereo in doubt) | 1.05 |

| SMILES | GHI |
| --- | --- |
| COc1ccc2[nH]cc(C[C@@H]3NC(=O)[C@H](Cc4ccccc4)NC(=O)[C@H](Cc4ccccc4)NC(=O)CCCCCCNC(=O)[C@H](Cc4ccccc4)NC(=O)[C@H]([C@@H](C)O)NC(=O)[C@H](CCCCN)NC3=O)c2c1 (stereo in doubt) | 50 |
| C[C@@H](O)[C@@H]1NC(=O)[C@H](CCCCN)NC(=O)[C@@H](Cc2c[nH]c3ccccc23)NC(=O)[C@H](Cc2c[nH]c3ccccc23)NC(=O)[C@H](Cc2ccccc2)NC(=O)CCCCCCNC(=O)[C@H](Cc2ccccc2)NC1=O (stereo in doubt) | 16.7 |
| C[C@@H](O)[C@@H]1NC(=O)[C@H](CCCCN)NC(=O)[C@@H](Cc2c[nH]c3ccccc23)NC(=O)[C@H](Cc2ccc(Cl)cc2)NC(=O)[C@H](Cc2ccccc2)NC(=O)CCCCCCNC(=O)[C@H](Cc2ccccc2)NC1=O (stereo in doubt) | 1.4 |
| C[C@@H](O)[C@@H]1NC(=O)[C@H](CCCCN)NC(=O)[C@@H](Cc2c[nH]c3ccccc23)NC(=O)[C@H](Cc2ccc(F)cc2)NC(=O)[C@H](Cc2ccccc2)NC(=O)CCCCCCNC(=O)[C@H](Cc2ccccc2)NC1=O (stereo in doubt) | 20 |
| C[C@@H](O)[C@@H]1NC(=O)[C@H](CCCCN)NC(=O)[C@@H](Cc2c[nH]c3ccccc23)NC(=O)[C@H](Cc2ccc(N)cc2)NC(=O)[C@H](Cc2ccccc2)NC(=O)CCCCCCNC(=O)[C@H](Cc2ccccc2)NC1=O (stereo in doubt) | 35 |
| C[C@@H](O)[C@@H]1NC(=O)[C@H](CCCCN)NC(=O)[C@@H](Cc2c[nH]c3ccccc23)NC(=O)[C@H](Cc2ccc(O)cc2)NC(=O)[C@H](Cc2ccccc2)NC(=O)CCCCCCNC(=O)[C@H](Cc2ccccc2)NC1=O (stereo in doubt) | 1.04 |
| C[C@@H](O)[C@@H]1NC(=O)[C@H](CCCCN)NC(=O)[C@@H](Cc2c[nH]c3ccccc23)NC(=O)[C@H](Cc2ccc([N+](=O)[O-])cc2)NC(=O)[C@H](Cc2ccccc2)NC(=O)CCCCCCNC(=O)[C@H](Cc2ccccc2)NC1=O (stereo in doubt) | 3.5 |
| C[C@@H](O)[C@@H]1NC(=O)[C@H](CCCCN)NC(=O)[C@@H](Cc2c[nH]c3ccccc23)NC(=O)[C@H](Cc2ccccc2)NC(=O)[C@@H]2CSSC[C@H](NC1=O)C(=O)NCCCCCCC(=O)N2 (stereo in doubt) | 0.81 |
| C[C@@H](O)[C@@H]1NC(=O)[C@H](CCCCN)NC(=O)[C@@H](Cc2c[nH]c3ccccc23)NC(=O)[C@H](Cc2ccccc2)NC(=O)[C@H](Cc2ccccc2)NC(=O)CCCCCCNC(=O)[C@H](Cc2ccccc2)NC1=O (stereo in doubt) | 1.08 |
| C[C@@H](O)[C@@H]1NC(=O)[C@H](CCCCN)NC(=O)[C@@H](Cc2c[nH]c3ccccc23)NC(=O)[C@H](Cc2cscn2)NC(=O)[C@H](Cc2ccccc2)NC(=O)CCCCCCNC(=O)[C@H](Cc2ccccc2)NC1=O (stereo in doubt) | 5 |
| C[C@@H](O)[C@@H]1NC(=O)[C@H](CCCCN)NC(=O)[C@H](Cc2c[nH]c3cc(F)ccc23)NC(=O)[C@H](Cc2ccccc2)NC(=O)[C@H](Cc2ccccc2)NC(=O)CCCCCCNC(=O)[C@H](Cc2ccccc2)NC1=O (stereo in doubt) | 2.4 |
| C[C@@H](O)[C@@H]1NC(=O)[C@H](CCCCN)NC(=O)[C@H](Cc2c[nH]c3ccc(Br)cc23)NC(=O)[C@H](Cc2ccccc2)NC(=O)[C@H](Cc2ccccc2)NC(=O)CCCCCCNC(=O)[C@H](Cc2ccccc2)NC1=O (stereo in doubt) | 50 |
| C[C@@H](O)[C@@H]1NC(=O)[C@H](CCCCN)NC(=O)[C@H](Cc2c[nH]c3ccc(F)cc23)NC(=O)[C@H](Cc2ccccc2)NC(=O)[C@H](Cc2ccccc2)NC(=O)CCCCCCNC(=O)[C@H](Cc2ccccc2)NC1=O (stereo in doubt) | 6.7 |
| C[C@@H](O)[C@@H]1NC(=O)[C@H](CCCN)NC(=O)[C@@H](Cc2c[nH]c3ccccc23)NC(=O)[C@H](Cc2ccccc2)NC(=O)[C@H](Cc2ccccc2)NC(=O)CCCCCCNC(=O)[C@H](Cc2ccccc2)NC1=O (stereo in doubt) | 20 |
| C[C@@H](O)[C@@H]1NC(=O)[C@H](CCCN=C(N)N)NC(=O)[C@@H](Cc2c[nH]c3ccccc23)NC(=O)[C@H](Cc2ccccc2)NC(=O)[C@H](Cc2ccccc2)NC(=O)CCCCCCNC(=O)[C@H](Cc2ccccc2)NC1=O (stereo in doubt) | 14 |
| C[C@@H](O)[C@@H]1NC(=O)[C@H](Cc2ccc(N)cc2)NC(=O)[C@H](Cc2cn(C)c3ccccc23)NC(=O)[C@H](Cc2ccccc2)NC(=O)[C@H](Cc2ccccc2)NC(=O)CCCCCCNC(=O)[C@H](Cc2ccccc2)NC1=O (stereo in doubt) | 1.8 |
| C[C@@H]1NC(=O)[C@H](Cc2ccccc2)NC(=O)CCCCCCNC(=O)[C@H](Cc2ccccc2)NC(=O)[C@H]([C@@H](C)O)NC(=O)[C@H](CCCCN)NC(=O)[C@@H](Cc2c[nH]c3ccccc23)NC1=O (stereo in doubt) | 6.25 |
| Cc1ccc2[nH]cc(C[C@@H]3NC(=O)[C@H](Cc4ccccc4)NC(=O)[C@H](Cc4ccccc4)NC(=O)CCCCCCNC(=O)[C@H](Cc4ccccc4)NC(=O)[C@H]([C@@H](C)O)NC(=O)[C@H](CCCCN)NC3=O)c2c1 (stereo in doubt) | 14 |
